Only some compounds are listed: those with a hit (about 2.8% of all), similar ones and a draw of the others.
HTR2A ag: activates the mouse 5-HT2A serotonin receptor; CHO-K1 mHTR2A beta-arrestin complementation, luminescence; percent of 30 µM serotonin response; activation, % at 7.6 µM; 0.66% of 360,000 active; AID 624169;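 active means activation above a run cutoff, the mean activation of all tested compounds plus 3 SD, cut at about 14% in these data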;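 further: 0% = plate median of compound wells and 100% = 30 µM serotonin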
MC4R antagonist: blocks human MC4R cAMP signaling; MC4R-expressing cells, MTII-stimulated cAMP, LANCE TR-FRET; inhibition, % at 6.5 µM; 0.48% of 360,000 active;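 active means inhibition above its plate's cutoff, the mean of tested wells on that plate plus 3 SD, cut at about 29% in these data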;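 further: 0% = Melanotan II alone and 100% = Melanotan II plus saturating MCL0020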
Target sequence (P32245 whole entry, looked up): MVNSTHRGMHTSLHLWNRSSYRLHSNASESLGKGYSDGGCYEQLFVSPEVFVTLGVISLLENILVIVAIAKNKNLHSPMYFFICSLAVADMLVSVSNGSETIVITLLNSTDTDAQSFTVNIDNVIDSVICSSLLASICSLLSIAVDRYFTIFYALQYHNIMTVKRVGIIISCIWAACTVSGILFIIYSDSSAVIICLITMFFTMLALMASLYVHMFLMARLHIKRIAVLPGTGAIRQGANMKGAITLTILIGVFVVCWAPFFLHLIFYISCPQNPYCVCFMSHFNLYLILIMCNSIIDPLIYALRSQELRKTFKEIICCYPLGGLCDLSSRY
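Material: human MC4R-expressing U2OS cells. Probe or stimulus: Melanotan II challenge. Dosing: 6.5 µM single dose. Times: 30-min compound, 1-h challenge, 1-h detection, room temperature. Technique: TR-FRET with Eu-cAMP and labeled anti-cAMP, 671 nm. Replication: singlicate.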
MC4R barr agon: human MC4R agonism via beta-arrestin. activation, % at 8.9 µM. AID 540308. P32245. U2OS MC4R beta-arrestin complementation, luminescence; percent of melanotan II response, DMSO zero. 0.98% of 360,000 active;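 active means activation above a per-plate cutoff, the mean activation of sample wells on that plate plus 3 SD, cut at about 8% in these data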
EBI2 antag: blocks human EBI2 receptor beta-arrestin signaling | P32249 | EBI2 beta-arrestin recruitment, luminescence, 7a,25-OHC stimulated | inhibition, % at 5 µM | 0.81% of 360,000 active | AID 651636; in the data active means inhibition above about 38%;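 further: enzyme fragment complementation signal reports receptor beta-arrestin coupling in cells; 0% = agonist plus DMSO wells and 100% = wells without agonist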
MC4R barr ag: human MC4R beta-arrestin agonism confirmation; shares compounds with MC4R barr agon; U2OS MC4R beta-arrestin recruitment, luminescence; scaled DMSO 0%, Melanotan II 100%; activation, % at 8.9 µM; 31% of 2,400 active;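 active means mean activation across replicates above the hit cutoff set in the earlier primary screen, cut at about 8% in these data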
MOR DOR agonist: activates mu-delta opioid heterodimer, MC4R agonist counter-screen; AID 602194; shares compounds with MC4R barr agon; 5.8% of 2,400 active; U2OS PathHunter beta-arrestin, beta-gal luminescence; percent of deltorphin B response, DMSO zero; activation, % at 9.2 µM;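 active means mean activation across replicates exceeds the hit threshold derived in the earlier primary screen, cut at about 18% in these data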;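 further: 100% = deltorphin B at 0.9 µM final and 0% = DMSO alone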
* marks the source's active call; other numbers are inactive results; x = not tested or not shown.

SMILES	HTR2A ag	MC4R antagonist	MC4R barr agon	EBI2 antag	MC4R barr ag	MOR DOR agonist
COc1ccc(OC)c(C(=O)CN2C(=O)C(=O)N(C3CCCC3)C2=O)c1	4	3	1	-1	x	x
CN(C)C(CNS(=O)(=O)c1ccc2ccccc2c1)c1ccccc1 (stereo not given)	-6	15	2	-4	x	x
CCOC(=O)[C@]12CCCC=C1N(Cc1ccccc1)C(=O)[C@H](CC(=O)N1CCOCC1)C2	-1	x	x	1	x	x
O=C(NC(c1ccccc1)c1ccc2ccccc2n1)C1CCN(CCOc2ccc(Cl)cc2Cl)CC1 (stereo not given)	0	13	39*	40	18*	7
COc1ccc(/C=N/NC(=O)CCCOc2ccc(Cl)cc2Cl)cc1	1	-1	2	7	x	x
CCn1c(CCNC(=O)c2ccc(Cl)c(Cl)c2)nnc1SCCOc1ccc(OC)cc1	-3	12	11*	19	4	6
Cn1c(CCCOc2ccc(Cl)cc2Cl)nnc1SCC(=O)Nc1cccc(F)c1	3	-2	19*	1	9.8*	10
CC(=O)N(c1ccc(Cl)cc1)c1cn(C(C)=O)c2ccccc12	6	7	-2	-3	x	x
O=C1CSC(c2cccnc2)N1Cc1ccc(Cl)c(Cl)c1 (stereo not given)	5	17	-2	11	x	x
COc1ccc(-c2oc3ccc(-c4ccc5c(c4)OCO5)cc3c2C#CC2(O)CCCCC2)cc1	0	8	15*	-1	17*	4
COc1cc(SC#N)ccc1N=Cc1c(C)[nH]n(-c2ccc(C)c(C)c2)c1=O	8	4	12*	21	9.3*	15
COc1cccc2cc(-c3nnc(SCC(=O)Nc4cc(C(F)(F)F)ccc4Cl)n3N)oc12	13	0	21*	22	1	6
O=C(CSc1ccccc1Cl)N1CCC(c2nc3ccccc3s2)CC1	-1	-2	0	13	x	x
Nc1nonc1-c1nc2ccccc2n1Cc1ccc(Cl)cc1	0	-6	11*	-1	-1	5
COc1ccc2nc(NC(=O)CSc3nc4cccnc4n3C)sc2c1	0	7	17*	9	37*	7
c1ccc(-c2csc3ncnc(NCc4ccccn4)c23)cc1	-4	-14	11*	-1	4	3
NC1=NC(=O)/C(=C/c2ccccc2OS(=O)(=O)c2ccccc2)S1	5	-3	-3	12	x	x
COc1ccc(-c2nc(C#N)c(NCc3ccccc3Cl)o2)cc1	-9	-14	7	23	x	x
CC(C)CC(=O)OC1C(N2CCOCC2)c2c(ccc(/C=C/C(=O)N3CCOCC3)c2O)OC1(C)C (stereo not given)	7	1	12*	-9	5	3
CC(C)C[C@H]1CNC(=S)N1C[C@H]1CCCN1C[C@H](Cc1ccc(O)cc1)N1C[C@H](Cc2ccccc2)N(CCc2ccccc2)C1=S	-2	x	x	16	x	x
O=C(NCC(c1ccco1)N1CCc2ccccc21)C(=O)Nc1ccccc1 (stereo not given)	-5	6	11*	-1	1	4
Cc1csc2nc(CNS(=O)(=O)c3ccc4c(c3)OCCO4)cn12	-5	5	0	-4	x	x
CC(C)c1ccc(/C=C/C(=O)Nc2nc3ccc([N+](=O)[O-])cc3s2)cc1	1	2	22*	9	5	4
c1ccc(COc2ncnc3c2ncn3CCCNC2CCN(Cc3ccccc3)CC2)cc1	0	5	0	-15	x	x
COc1ccc(OCCN2CCN(C(=O)c3ccc(OC)cc3)CC2)cc1	-6	-1	0	44	x	x
O=C(NCc1ccc2c(c1)OCO2)c1cc(-c2cc(Cl)ccc2O)n[nH]1	7	3	11*	-2	5	4
CCCC/C(C)=N/NC(=O)CN(c1ccc(Br)cc1)S(=O)(=O)c1ccccc1	5	3	0	-15	x	x
Cc1ccc(C(=O)N/C(N)=N/c2nc3ccccc3o2)cc1	2	-4	16*	9	4	2
Cc1noc(C)c1S(=O)(=O)Nc1ccc2c(c1)C(=O)N([C@H](C)CO)C[C@H](C)[C@@H](CN(C)S(=O)(=O)c1ccccc1)O2	-1	2	3	3	x	x

Screening data as filed in PubChem BioAssay.
